Data reported in ChEMBL document CHEMBL1136237, “2-piperidin-4-yl-benzimidazoles with broad spectrum antibacterial activities” (2003).
In brackets after ≈: the same amount, converted by molar mass.

Key:
Pseudomonas aeruginosa = assay: Antibacterial activity determined against gram-negativeP. aeruginosa 25416; assay type: functional
How it was run: (§1)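 Broth microdilution: an overnight-culture bacterial suspension was added to compound in 2.5% DMSO in water, giving a final inoculum of about 10^2–10^3 CFU/well. Plates were incubated 20–24 h at 37 °C, and growth relative to a no-compound control was read as A595. MIC was given as a range: complete inhibition at the upper concentration, viable cells at the lower.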

Proteus vulgaris = assay: Antibacterial activity determined against gram-negativeP. vulgaris 8427; assay type: functional; how it was run: as §1
Enterococcus faecalis [1] = assay: Antibacterial activity determined against Enterococcus faecalis ATCC 4200; assay type: functional; how it was run: as §1
Enterococcus faecium [2] = assay: Antibacterial activity determined against Enterococcus faecium ATCC 6569; assay type: functional; how it was run: as §1
Streptococcus pneumoniae = assay: Antibacterial activity determined against gram-positive Streptococcus pneumoniae 6303; assay type: functional; how it was run: as §1
Escherichia coli [3] = assay: Antibacterial activity determined against gram-negativeE. coli 25922; assay type: functional; how it was run: as §1
Enterococcus faecalis [4] = assay: Antibacterial activity determined against Enterococcus faecalis ATCC 828; assay type: functional; how it was run: as §1
Escherichia coli [5] = assay: Antibacterial activity determined against Escherichia coli; assay type: functional; how it was run: as §1
Enterococcus faecalis [6] = assay: Antibacterial activity determined against Enterococcus faecalis ATCC 49757; assay type: functional; how it was run: as §1
Candida albicans [7] = assay: Antifungal activity determined against Candida albicans 10231; assay type: functional
How it was run: (§2)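 Candida albicans: an overnight-culture yeast suspension was added to compound in 2.5% DMSO in water, giving a final inoculum of about 10^2–10^3 CFU/well. Plates were incubated 40–48 h at 25 °C, and growth versus a no-compound control was read as A595. MIC was given as a range: complete inhibition at the higher concentration, viable cells at the lower.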

Enterococcus faecalis [8] = assay: Antibacterial activity determined against Enterococcus faecalis ATCC 11823; assay type: functional; how it was run: as §1
[9] = Inhibition of bacterial transcription/translation
Enterococcus faecium [10] = assay: Antibacterial activity determined against Enterococcus faecium ATCC 882; assay type: functional; how it was run: as §1
Streptococcus pyogenes = assay: Antibacterial activity determined against gram-positive Streptococcus pyogenes 49399; assay type: functional; how it was run: as §1
Klebsiella pneumoniae = assay: Antibacterial activity determined against gram-negativeK. pneumoniae 13383; assay type: functional; how it was run: as §1
Staphylococcus aureus [11] = assay: Antibacterial activity determined against gram-positive Staphylococcus aureus 13709; assay type: functional; how it was run: as §1
Staphylococcus aureus [12] = assay: Antibacterial activity determined against Staphylococcus aureus; assay type: functional; how it was run: as §1
Enterococcus faecalis [13] = assay: Antibacterial activity determined against Enterococcus faecalis ATCC 23241; assay type: functional; how it was run: as §1
Enterococcus hirae = assay: Antibacterial activity determined against gram-positive Enterococcus hirae 29212; assay type: functional; how it was run: as §1
Enterococcus faecalis [14] = assay: Anti-bacterial activity determined against Enterococcus faecalis ATCC 49757; assay type: functional; how it was run: as §1
Candida albicans [15] = assay: Antibacterial activity determined against Candida albicans 10231; assay type: functional; how it was run: as §2

Structure (SMILES)	MIC (Pseudomonas aeruginosa)	MIC (Proteus vulgaris)	MIC (Enterococcus faecalis [1])	MIC (Enterococcus faecium [2])	MIC (Streptococcus pneumoniae)	MIC (Escherichia coli [3])	MIC (Enterococcus faecalis [4])	MIC (Escherichia coli [5])	MIC (Enterococcus faecalis [6])	MIC (Candida albicans [7])	MIC (Enterococcus faecalis [8])	IC50 [9]	MIC (Enterococcus faecium [10])	MIC (Streptococcus pyogenes)	MIC (Klebsiella pneumoniae)	MIC (Staphylococcus aureus [11])	MIC (Staphylococcus aureus [12])	MIC (Enterococcus faecalis [13])	MIC (Enterococcus hirae)	other results
Clc1cc2nc(C3CCNCC3)n(Cc3ccc(CN4CCCNCC4)cc3)c2cc1Cl	25 µM (≈ 11.8 µg/mL)	25 µM (≈ 11.8 µg/mL)	12 µM (≈ 5.67 µg/mL)	6 µM (≈ 2.83 µg/mL)	12 µM (≈ 5.67 µg/mL)	12 µM (≈ 5.67 µg/mL)	12 µM (≈ 5.67 µg/mL)	12 µM (≈ 5.67 µg/mL)	6 µM (≈ 2.83 µg/mL)	> 100 µM	12 µM (≈ 5.67 µg/mL)	> 100 µM	12 µM (≈ 5.67 µg/mL)	6 µM (≈ 2.83 µg/mL)	12 µM (≈ 5.67 µg/mL)	6 µM (≈ 2.83 µg/mL)	6 µM (≈ 2.83 µg/mL)	12 µM (≈ 5.67 µg/mL)	3 µM (≈ 1.42 µg/mL)	–
NCCNCc1ccc(Cn2c(C3CCNCC3)nc3cc(Cl)c(Cl)cc32)cc1	12 µM (≈ 5.19 µg/mL)	25 µM (≈ 10.8 µg/mL)	12 µM (≈ 5.19 µg/mL)	6 µM (≈ 2.59 µg/mL)	12 µM (≈ 5.19 µg/mL)	12 µM (≈ 5.19 µg/mL)	12 µM (≈ 5.19 µg/mL)	12 µM (≈ 5.19 µg/mL)	12 µM (≈ 5.19 µg/mL)	> 100 µM	6 µM (≈ 2.59 µg/mL)	12 µM	12 µM (≈ 5.19 µg/mL)	6 µM (≈ 2.59 µg/mL)	12 µM (≈ 5.19 µg/mL)	6 µM (≈ 2.59 µg/mL)	6 µM (≈ 2.59 µg/mL)	12 µM (≈ 5.19 µg/mL)	3 µM (≈ 1.3 µg/mL)	–
Clc1cc2nc(C3CCNCC3)n(Cc3ccc(CNCCCn4ccnc4)cc3)c2cc1Cl	–	–	12 µM (≈ 5.97 µg/mL)	6 µM (≈ 2.98 µg/mL)	–	–	6 µM (≈ 2.98 µg/mL)	12 µM (≈ 5.97 µg/mL)	–	–	6 µM (≈ 2.98 µg/mL)	> 100 µM	12 µM (≈ 5.97 µg/mL)	–	–	–	12 µM (≈ 5.97 µg/mL)	12 µM (≈ 5.97 µg/mL)	–	MIC (Enterococcus faecalis [14]): 12 µM (≈ 5.97 µg/mL)
NC1CCN(Cc2ccc(Cn3c(C4CCNCC4)nc4cc(Cl)c(Cl)cc43)cc2)CC1	12 µM (≈ 5.67 µg/mL)	25 µM (≈ 11.8 µg/mL)	12 µM (≈ 5.67 µg/mL)	6 µM (≈ 2.83 µg/mL)	25 µM (≈ 11.8 µg/mL)	50 µM (≈ 23.6 µg/mL)	12 µM (≈ 5.67 µg/mL)	50 µM (≈ 23.6 µg/mL)	12 µM (≈ 5.67 µg/mL)	50 µM (≈ 23.6 µg/mL)	12 µM (≈ 5.67 µg/mL)	60 µM	12 µM (≈ 5.67 µg/mL)	6 µM (≈ 2.83 µg/mL)	25 µM (≈ 11.8 µg/mL)	6 µM (≈ 2.83 µg/mL)	6 µM (≈ 2.83 µg/mL)	12 µM (≈ 5.67 µg/mL)	3 µM (≈ 1.42 µg/mL)	–
Clc1cc2nc(C3CCNCC3)n(Cc3ccc(CNC4CCNCC4)cc3)c2cc1Cl	12 µM (≈ 5.67 µg/mL)	25 µM (≈ 11.8 µg/mL)	12 µM (≈ 5.67 µg/mL)	12 µM (≈ 5.67 µg/mL)	12 µM (≈ 5.67 µg/mL)	12 µM (≈ 5.67 µg/mL)	12 µM (≈ 5.67 µg/mL)	12 µM (≈ 5.67 µg/mL)	12 µM (≈ 5.67 µg/mL)	–	12 µM (≈ 5.67 µg/mL)	> 100 µM	12 µM (≈ 5.67 µg/mL)	6 µM (≈ 2.83 µg/mL)	12 µM (≈ 5.67 µg/mL)	6 µM (≈ 2.83 µg/mL)	6 µM (≈ 2.83 µg/mL)	12 µM (≈ 5.67 µg/mL)	3 µM (≈ 1.42 µg/mL)	MIC (Candida albicans [15]): 50 µM (≈ 23.6 µg/mL)

Now those with a lower MIC (Enterococcus faecalis [1]), led by results:

MIC (Pseudomonas aeruginosa)	MIC (Proteus vulgaris)	MIC (Enterococcus faecalis [1])	MIC (Enterococcus faecium [2])	MIC (Streptococcus pneumoniae)	MIC (Escherichia coli [3])	MIC (Enterococcus faecalis [4])	MIC (Escherichia coli [5])	MIC (Enterococcus faecalis [6])	MIC (Candida albicans [7])	MIC (Enterococcus faecalis [8])	IC50 [9]	MIC (Enterococcus faecium [10])	MIC (Streptococcus pyogenes)	MIC (Klebsiella pneumoniae)	MIC (Staphylococcus aureus [11])	MIC (Staphylococcus aureus [12])	MIC (Enterococcus faecalis [13])	MIC (Enterococcus hirae)	Structure (SMILES)	other results
12 µM (≈ 6.23 µg/mL)	25 µM (≈ 13 µg/mL)	6 µM (≈ 3.12 µg/mL)	3 µM (≈ 1.56 µg/mL)	6 µM (≈ 3.12 µg/mL)	6 µM (≈ 3.12 µg/mL)	6 µM (≈ 3.12 µg/mL)	6 µM (≈ 3.12 µg/mL)	6 µM (≈ 3.12 µg/mL)	50 µM (≈ 26 µg/mL)	3 µM (≈ 1.56 µg/mL)	> 100 µM	6 µM (≈ 3.12 µg/mL)	12 µM (≈ 6.23 µg/mL)	25 µM (≈ 13 µg/mL)	6 µM (≈ 3.12 µg/mL)	6 µM (≈ 3.12 µg/mL)	6 µM (≈ 3.12 µg/mL)	3 µM (≈ 1.56 µg/mL)	O=C1c2ccccc2C(=O)N1Cc1ccc(Cn2c(C3CCNCC3)nc3cc(Cl)c(Cl)cc32)cc1	–
25 µM (≈ 11.8 µg/mL)	12 µM (≈ 5.68 µg/mL)	3 µM (≈ 1.42 µg/mL)	3 µM (≈ 1.42 µg/mL)	6 µM (≈ 2.84 µg/mL)	6 µM (≈ 2.84 µg/mL)	3 µM (≈ 1.42 µg/mL)	6 µM (≈ 2.84 µg/mL)	3 µM (≈ 1.42 µg/mL)	25 µM (≈ 11.8 µg/mL)	3 µM (≈ 1.42 µg/mL)	> 100 µM	3 µM (≈ 1.42 µg/mL)	3 µM (≈ 1.42 µg/mL)	6 µM (≈ 2.84 µg/mL)	3 µM (≈ 1.42 µg/mL)	3 µM (≈ 1.42 µg/mL)	3 µM (≈ 1.42 µg/mL)	1 µM (≈ 0.473 µg/mL)	CCCCCCNCc1ccc(Cn2c(C3CCNCC3)nc3cc(Cl)c(Cl)cc32)cc1	–
25 µM (≈ 11.5 µg/mL)	25 µM (≈ 11.5 µg/mL)	6 µM (≈ 2.76 µg/mL)	3 µM (≈ 1.38 µg/mL)	12 µM (≈ 5.51 µg/mL)	12 µM (≈ 5.51 µg/mL)	6 µM (≈ 2.76 µg/mL)	12 µM (≈ 5.51 µg/mL)	6 µM (≈ 2.76 µg/mL)	50 µM (≈ 23 µg/mL)	3 µM (≈ 1.38 µg/mL)	> 100 µM	6 µM (≈ 2.76 µg/mL)	3 µM (≈ 1.38 µg/mL)	6 µM (≈ 2.76 µg/mL)	6 µM (≈ 2.76 µg/mL)	6 µM (≈ 2.76 µg/mL)	6 µM (≈ 2.76 µg/mL)	1 µM (≈ 0.459 µg/mL)	CCCCCNCc1ccc(Cn2c(C3CCNCC3)nc3cc(Cl)c(Cl)cc32)cc1	–
